We go through 22 compounds from ChEMBL document CHEMBL1153071, “Synthesis, biological evaluation, and SAR study of novel pyrazole analogues as inhibitors of Mycobacterium tuberculosis: part 2. Synthesis of rigid pyrazolones” (Bioorg Med Chem, 2009).

SMILES strings stand for the structures. In brackets after ≈: the same amount, converted by molar mass.

In one data set the test system is Mycobacterium tuberculosis. Kind of data set: Antimycobacterial activity against Mycobacterium tuberculosis.
Conditions: not given
Type of data set: functional. The procedure, abridged:
(§1)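 Strain H37Rv ATCC 27294, kept on Löwenstein-Jensen slants and grown for inoculum in 7H9 broth with 10% ADC. Twofold agar dilution on Middlebrook 7H11 with 10% OADC, compound 0.0312–64 μg/mL. Each well received 10 μL of 1.5×10^5 cfu/mL (final 1.5×10^3 per well). Incubated 21–28 days. MIC (μg/mL) is the lowest concentration completely inhibiting visible growth.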
With `Cc1nn(-c2ccccc2)c(O)c1C(=O)c1ccc(Cl)cc1`, 4 µg/mL (≈ 12.8 µM) was the least that counted as inhibitory (MIC).
Still for that read-out and setting: in the case of `Cc1[nH]n(-c2ccc(F)cc2)c(=O)c1C(=O)c1ccc(Cl)cc1` it was 4 µg/mL (≈ 12.1 µM).
Same read-out and setting: in the case of `Cc1[nH]n(-c2ccc(Br)cc2)c(=O)c1C(=O)c1ccc(Cl)cc1` it was 4 µg/mL (≈ 10.2 µM); in that of `Cc1[nH]n(-c2ccc(Cl)cc2)c(=O)c1C(=O)c1ccc(Cl)cc1`, 4 µg/mL (≈ 11.5 µM).

Tested on in the next data set: not listed separately
The data set can be described thus: Cytotoxicity against african green monkey Vero cells. The conditions noted are these: chlorocebus sabaeus. Type of data set: cell-based.
`CC1=NN(c2ccccc2)C(=O)/C1=C(/c1ccc(Cl)cc1)N1CCSCC1` gave a CC50 of 5.71 µg/mL (≈ 14.3 µM).
For `CC1=NN(c2ccc(Cl)cc2)C(=O)/C1=C(/c1ccc(Cl)cc1)N1CCN(C)CC1`, the CC50 turned out to be 5.49 µg/mL (≈ 12.8 µM).
As for `CC1=NN(c2ccc(Cl)cc2)C(=O)/C1=C(/c1ccc(Cl)cc1)N1CCSCC1`, the CC50 worked out at 4.86 µg/mL (≈ 11.2 µM).
On the same count and under the same terms, next, `CC1=NN(c2ccccc2)C(=O)/C1=C(/c1ccc(Cl)cc1)N1CCN(C)CC1`: 5.58 µg/mL (≈ 14.1 µM).

For a further data set, the system named is Mycobacterium tuberculosis. Kind of data set: Antimycobacterial activity against Mycobacterium tuberculosis H37Rv ATCC 27294 after 21 to 28 days by twofold agar dilution method. The data set is classed as functional.
Conditions: not given
An outline of the steps:
as §1
In the case of `CC1=NN(c2ccc(Cl)cc2)C(=O)/C1=C(/c1ccc(Cl)cc1)N1CCCCC1`, the MIC was above 64 µg/mL.
The same measure, in the same setting: next, `CC1=NN(c2ccc(Cl)cc2)C(=O)/C1=C\N1CCN(C)CC1`: 64 µg/mL (≈ 201 µM).
On the same count and under the same terms, next, `CC1=NN(c2ccc(Cl)cc2)C(=O)/C1=C(/c1ccc(Cl)cc1)N1CCC(C)CC1`: 64 µg/mL (≈ 149 µM); `CC1=NN(c2ccc(Cl)cc2)C(=O)/C1=C\N1CCN(CCO)CC1`: 64 µg/mL (≈ 183 µM); `CC1=NN(c2ccc(Cl)cc2)C(=O)/C1=C\N(C)C`: above 64 µg/mL.
As for `CC1=NN(c2ccc(Cl)cc2)C(=O)/C1=C\Nc1ccccc1`, 64 µg/mL (≈ 205 µM) was the least that counted as inhibitory (MIC).
Same read-out and setting: next, `CC1=NN(c2ccccc2)C(=O)/C1=C(/c1ccc(Cl)cc1)N(C)C`: 32 µg/mL (≈ 94.2 µM).
On the same count and under the same terms, in the case of `CC1=NN(c2ccccc2)C(=O)/C1=C(/c1ccc(Cl)cc1)N1CCOCC1` it was 16 µg/mL (≈ 41.9 µM); in that of `CC1=NN(c2ccc(Cl)cc2)C(=O)/C1=C(/c1ccc(Cl)cc1)N1CCOCC1`, 4 µg/mL (≈ 9.61 µM); in that of `CC1=NN(c2ccccc2)C(=O)/C1=C(/c1ccc(Cl)cc1)N1CCSCC1`, 8 µg/mL (≈ 20.1 µM).
The compound `CC1=NN(c2ccc(Cl)cc2)C(=O)/C1=C(/c1ccc(Cl)cc1)N1CCN(C)CC1` yielded an MIC of 4 µg/mL (≈ 9.32 µM).
For `CC1=NN(c2ccc(Cl)cc2)C(=O)/C1=C(/c1ccc(Cl)cc1)N1CCSCC1`, inhibition of growth (MIC) required 8 µg/mL (≈ 18.5 µM).
The same measure, in the same setting: in the case of `CCCN(C)/C(=C1\C(=O)N(c2ccc(Cl)cc2)N=C1C)c1ccc(Cl)cc1` it was 64 µg/mL (≈ 159 µM); in that of `CC1=NN(c2ccc(Cl)cc2)C(=O)/C1=C\N1CCN(c2ccccc2)CC1`, 64 µg/mL (≈ 168 µM); in that of `CC1=NN(c2ccc(Cl)cc2)C(=O)/C1=C(/c1ccc(Cl)cc1)N(C)C`, 16 µg/mL (≈ 42.7 µM).
The compound `CC1=NN(c2ccc(Cl)cc2)C(=O)/C1=C\N1CCOCC1` displayed an MIC of 64 µg/mL (≈ 209 µM).
`CC1=NN(c2ccccc2)C(=O)/C1=C(/c1ccc(Cl)cc1)N1CCN(C)CC1`: the MIC amounted to 8 µg/mL (≈ 20.3 µM).
Compound `CC(=O)N1CCN(/C=C2\C(=O)N(c3ccc(Cl)cc3)N=C2C)CC1` displayed an MIC of 64 µg/mL (≈ 185 µM).
